Data published in PubChem BioAssay AID821 (SRMLSC, 2007).
Calls of active or inactive are those of the source.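 How the source made its calls: active means compounds whose fitted half-maximal concentration for reducing fibroblast viability is 100 µM or lower; inactive means the rest.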

Assay: inhibition of LL 47 lung fibroblast growth, concentration-response curve, selectivity screen for endothelial cell growth inhibitor project, cellular system, ATP luminescence readout (AID 821);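 further: 100% = median of untreated cell-only wells and 0% = no luminescence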
Conditions: LL 47 lung fibroblast viability, ATP luminescence; at 20 µM (top of the series)
Method in brief: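 Assay system: LL 47 human lung fibroblasts; Compound: dose series 0.039–20 µM final, 0.2% DMSO; Schedule: 72 h compound treatment at 37 °C after overnight attachment; Technique: CellTiter-Glo luminescence; Evaluation: percent viability relative to untreated wells, EC50 via 4-parameter fit.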
For `CC1(C)CSC(=S)N1S(=O)(=O)c1ccccc1`, the viability was 115% (inactive).
For `COc1ccc(CCNC(=O)c2ccc3c(=O)n(Cc4ccco4)c(=S)[nH]c3c2)cc1OC`, the viability was 112% (inactive).
In the case of `Cn1c(-c2ccc3ccccc3n2)nc2cnccc21`, the viability is reported as 93.4% (inactive).
For `Cc1ccc(S(=O)(=O)c2c(C)nn(C(C)(C)C)c2OC(=O)c2ccc(Br)o2)cc1`, the viability was 103% (inactive).
For `N#Cc1nc(COc2ccc(-c3ccccc3)cc2)oc1NCCCN1CCOCC1`, the viability was 91.9% (inactive).
For `Cc1ccc(-n2c(SCC(=O)Nc3ccc4c(c3)OCO4)nnc2-c2ccccn2)cc1`, the viability was 103% (inactive).
For `COc1ccc(NC(=O)c2cc3n(n2)C(C(F)(F)F)CC(c2ccc(OC)cc2)N3)cc1` (stereo not drawn), the viability was 96.4% (inactive).
For `COc1cc(-c2nnc(COc3ccc4cc(Br)ccc4c3)o2)cc(OC)c1OC`, the viability was 127% (inactive).
In the case of `COC(=O)/C(=C\Nc1ccc(Cl)cc1Cl)NC(=O)c1ccc(Cl)cc1Cl`, the viability is reported as 96% (inactive).
In the case of `O=[N+]([O-])c1cccnc1N1CCC(c2cc(-c3cccc(C(F)(F)F)c3)n[nH]2)CC1`, the viability is reported as 102% (inactive).
In the case of `Cc1ccccc1-n1ncc2c([N+](=O)[O-])cc([N+](=O)[O-])cc21`, the viability is reported as 90.7% (inactive).
In the case of `COc1cc(OC)cc(C(=O)Nc2ccc(-c3nc4ccccc4o3)cc2)c1`, the viability is reported as 107% (inactive).
In the case of `Cc1ccc(S(=O)(=O)c2c(C)nn(C(C)(C)C)c2OC(=O)c2cccs2)cc1`, the viability is reported as 104% (inactive).
With `Cc1cc(Cl)ccc1N=c1ssnc1Cl` the viability was 104% (inactive).
For `O=C(CSc1ncnc2c1oc1ccccc12)Nc1nc2ccccc2s1`, the viability was 105% (inactive).
With `COc1ccccc1OCC(=O)Nc1cccc(-c2nc3ccccc3o2)c1` the viability was 99% (inactive).
With `CCOC(=O)c1c(CN2CCN(c3ccccc3)CC2)oc2ccc(O)cc12` the viability was 83.2% (inactive).
For `CC(C)OCCCN1C(=O)c2[nH]nc(-c3ccccc3O)c2C1c1cccc(Cl)c1` (stereo not drawn), the viability was 98.3% (inactive).
With `CCOc1ccc2nc(NC(=O)CN3CCC(n4nnc5cc(F)ccc54)CC3)sc2c1` the viability was 82.7% (inactive).
With `CCn1c2c(c3cc(Br)ccc31)CCC/C2=N\O` the viability was 85.2% (inactive).
With `COc1ccc2[nH]cc(C(=O)CN3CCN(C4CCCCC4)CC3)c2c1` the viability was 103% (inactive).
With `Cc1cccc(-c2nnc(NC(=O)c3ccc(Cl)cc3)o2)c1` the viability was 87.4% (inactive).
With `COCCn1c(SCC(=O)Nc2ccc(NC(=O)c3ccco3)c(OC)c2)nc2ccccc2c1=O` the viability was 99.1% (inactive).
For `Cc1ccc(C)c(N2CCN(CCCNC(=O)Cn3cc4c(n3)CCCCC4)CC2)c1`, the viability was 83.3% (inactive).
For `O=S1(=O)c2ccccc2N=NN1Cc1cc(Cl)cc(Cl)c1`, the viability was 84.5% (inactive).
For `CCCCCCn1c(C)nc2c(c1=O)c1nc3ccccc3nc1n2/N=C/c1ccco1`, the viability was 111% (inactive).
In the case of `COc1ccccc1NC(=O)CC1C(=O)NCCN1C(=O)Nc1ccc(Cl)c(Cl)c1` (stereo not drawn), the viability is reported as 82.4% (inactive).
In the case of `CCCOC(=O)c1ccc(Oc2c(-c3ccc(OC)cc3O)n[nH]c2C)cc1`, the viability is reported as 97.5% (inactive).
With `O=C(Cn1cc(C(=O)c2ccccc2F)c2ccccc21)NCc1ccco1` the viability was 104% (inactive).
With `O=C(Nc1nnc(-c2ccc3c(c2)CCCC3)o1)c1ccc(Cl)cc1Cl` the viability was 95.8% (inactive).
For `C=C(C)COc1ccc(-c2n[nH]c(C)c2Oc2ccccc2OC)c(O)c1`, the viability was 94.7% (inactive).
For `Cc1nn(-c2ccc(F)cc2)c(C)c1NS(=O)(=O)c1ccc(Cl)cc1`, the viability was 90.7% (inactive).
In the case of `COc1ccc(NC(=O)CSc2nnc(CNC(=O)COc3ccc(Cl)cc3)o2)c(OC)c1`, the viability is reported as 97% (inactive).
For `CCc1ccc(NC(=O)CCc2nc3cccnc3n2Cc2ccc(OC)cc2)cc1`, the viability was 90.2% (inactive).
For `O=C(Nc1cccc(-c2nnc(-c3ccccc3)o2)c1)c1ccc(Br)o1`, the viability was 118% (inactive).
In the case of `Cc1cc(=O)[nH]c2ccc(Cl)cc12`, the viability is reported as 102% (inactive).
For `CC(=O)Nc1ccc(S(=O)(=O)NC2=C(N3CCN(Cc4ccccc4)CC3)C(=O)c3ccccc3C2=O)cc1`, the viability was 89.8% (inactive).
With `CC12CCC(=O)C=C1CCC1C2CCC2(C)C(O)CCC12` (stereo not drawn) the viability was 95.3% (inactive).
For `CCCOc1ccc(-c2nc(C#N)c(NCCCn3ccnc3)o2)cc1`, the viability was 90.9% (inactive).
In the case of `O=C1C2=C(NC(=S)NC2c2ccc(Cl)cc2)NC(c2ccc(Cl)cc2)N1c1ccc(Cl)cc1` (stereo not drawn), the viability is reported as 99.2% (inactive).
In the case of `CCOc1ccc(-c2n[nH]c(C)c2Oc2ccc(OC)cc2)c(O)c1`, the viability is reported as 93.9% (inactive).
With `CCOC(=O)N1CCc2c(sc(NC(=O)c3ccc(S(=O)(=O)N4CCCC4)cc3)c2C#N)C1` the viability was 81.6% (inactive).
In the case of `CCc1ccc2[nH]c(=O)c(CN(Cc3ccccc3)C(=O)Nc3ccccc3OC)cc2c1`, the viability is reported as 88.9% (inactive).
For `Cc1ccc2[nH]c3c(N4CCN(Cc5ccc6c(c5)OCO6)CC4)ncnc3c2c1`, the viability was 88.1% (inactive).
In the case of `CCCOC(=O)c1ccc(Oc2cn[nH]c2-c2ccc(OC)cc2O)cc1`, the viability is reported as 86.6% (inactive).
With `Cc1nn(-c2ccc(Cl)cc2)c2sc(C(=O)N3CCN(c4ccccn4)CC3)cc12` the viability was 91.4% (inactive).
With `COC(=O)CSc1nc2ccc(NC(=O)CSc3nnnn3Cc3ccccc3)cc2s1` the viability was 108% (inactive).
With `O=C(Cc1sc(-c2ccccc2Cl)nc1-c1ccccc1)Nc1ccccc1` the viability was 99.7% (inactive).
In the case of `CCCCc1oc2ccccc2c1C(=O)c1cc(I)c(OCCN(CC)CC)c(I)c1`, the viability is reported as 88% (inactive).
With `Cc1ccccc1NC(=O)CSC(N)=O` the viability was 110% (inactive).
With `NC(=O)Cc1c[nH]c2cccc(O)c12` the viability was 111% (inactive).
With `COc1cc2c(C(=O)NCc3ccc4c(c3)OCO4)cn(CC(C)C)c(=O)c2cc1OC` the viability was 106% (inactive).
With `Cc1cc(Cl)ccc1OCCCC(N)=O` the viability was 95% (inactive).
In the case of `COc1cccc2c(C)nc(Nc3nc(CSc4nnc(C)s4)cc(=O)[nH]3)nc12`, the viability is reported as 117% (inactive).
In the case of `O=C(NCCC1=CCCCC1)C1CCN(Cc2cnn(-c3ccccc3)c2-n2cccc2)CC1`, the viability is reported as 92.5% (inactive).
With `O=C(NCc1ccc2c(c1)OCO2)C1CCC(CNS(=O)(=O)c2cccc3nsnc23)CC1` (stereo not drawn) the viability was 106% (inactive).
In the case of `Cn1c(=O)c2c(nc(Oc3ccc4c(c3)OCO4)n2Cc2ccc(Cl)cc2)n(C)c1=O`, the viability is reported as 87.5% (inactive).
In the case of `COc1ccccc1NC(=O)C1C2C=CC(O2)C1C(=O)O` (stereo not drawn), the viability is reported as 100% (inactive).
In the case of `CSc1nnc2n(-c3ccc(C)cc3)c(=O)c3c4c(sc3n12)COC(C(C)C)C4` (stereo not drawn), the viability is reported as 109% (inactive).
With `CCOC(=O)CNC(=O)C(=O)c1c(O)[nH]c2ccccc12` the viability was 96.6% (inactive).
With `COc1ccc2cc3cc(C(=O)Nc4ccc5c(c4)OCCO5)oc3nc2c1` the viability was 98.4% (inactive).
With `CCCCC(=O)Nc1ccc(C(=O)Nc2ccc(S(=O)(=O)N3CCCC3)cc2)cc1` the viability was 104% (inactive).
In the case of `Cc1occc1-c1nnc(SCC(=O)NCc2cccs2)n1-c1ccc(F)cc1`, the viability is reported as 99.1% (inactive).
For `COc1ccc2[nH]cc(C(=O)CN3CCN(C(=O)c4ccco4)CC3)c2c1`, the viability was 108% (inactive).
With `Cc1ccc(N=Nc2c(C)[nH][nH]c2=O)c(C)c1` the viability was 97.6% (inactive).
In the case of `O=C(CC1SCCNC1=O)Nc1cc(Cl)cc(Cl)c1` (stereo not drawn), the viability is reported as 100% (inactive).
With `C/C(CC1CC2=C(CC1(C)C)C(C)(C)CCC2)=N\NC(N)=S` (stereo not drawn) the viability was 87.7% (inactive).
In the case of `C=C(C)COc1ccc(-c2n[nH]c(C)c2-c2ccccc2OC)c(O)c1`, the viability is reported as 90.3% (inactive).
In the case of `Cc1cc(/C=C2\C(=N)N3C(SCc4ccccc4)=NSC3=NC2=O)c(C)n1Cc1ccccc1`, the viability is reported as 92.2% (inactive).
In the case of `CCCN(CCO)Cc1cccc(Br)c1`, the viability is reported as 97.9% (inactive).
With `CCOc1ccc(-c2nn3c(-c4ccccc4)nnc3s2)cc1` the viability was 113% (inactive).
In the case of `CCCc1cc(C(=O)Cc2ccc(F)cc2)c(O)cc1O`, the viability is reported as 96.5% (inactive).
With `CCCc1nc(SCC(=O)N2CCC(Cc3ccccc3)CC2)c2c(=O)n(C)c(=O)n(C)c2n1` the viability was 106% (inactive).
In the case of `CCCCCCOC(=O)C(C#N)c1nc2ccccc2nc1N1CCN(C)CC1` (stereo not drawn), the viability is reported as 90.4% (inactive).
With `O=C(CC1CCCCC1)c1c(O)c2ccccc2oc1=O` the viability was 88.5% (inactive).
In the case of `O=C(COC(=O)c1cccnc1Nc1cccc(C(F)(F)F)c1)NCc1ccc2c(c1)OCO2`, the viability is reported as 130% (inactive).
With `COCCCNC(=O)c1ccc2c(=O)n(Cc3ccc4c(c3)OCO4)c(=S)[nH]c2c1` the viability was 106% (inactive).
In the case of `Cc1ccc(-n2c(SCC(=O)Nc3nccs3)nc3c(c2=O)SCC3)cc1`, the viability is reported as 107% (inactive).
With `COc1ccc(-c2noc(-c3ccc(Br)o3)n2)cc1OC` the viability was 116% (inactive).
With `Cc1nn(Cc2ccc(Cl)c(Cl)c2)c(C)c1NC(=O)c1cc(-c2ccc3c(c2)OCO3)on1` the viability was 94.2% (inactive).
With `N#Cc1nc(-c2ccc(OCc3ccccc3)cc2)oc1NCCCn1ccnc1` the viability was 92.9% (inactive).
With `Cn1c(SCC(=O)Nc2ccc(N3CCOCC3)cc2)nnc1-c1ccccc1` the viability was 109% (inactive).
With `COc1ccc(CCC(=O)N2CCN(C3CCCCC3)CC2)cc1` the viability was 95.1% (inactive).
For `Cc1cc(N2CCCCC2)nc2ccc(NC(=O)c3ccc(Br)o3)cc12`, the viability was 94.4% (inactive).
For `CN1C(=O)C(O)(CC(=O)c2cccc(-n3cccc3)c2)c2ccccc21` (stereo not drawn), the viability was 93.7% (inactive).
With `CC(C)COc1ccc2[nH]c3c(c2c1)CCCC3=O` the viability was 101% (inactive).
In the case of `COc1ccc2nc3oc(C(=O)N4CCN(c5ccccc5F)CC4)cc3cc2c1`, the viability is reported as 108% (inactive).
In the case of `CC1(C)Cc2c(C#N)c(SCC(=O)c3ccccc3)nc(N3CCOCC3)c2CO1`, the viability is reported as 90.1% (inactive).
With `Cc1cccc(-c2nc(CN3CCCC(C(=O)NC4CCCCCC4)C3)c(C)o2)c1` (stereo not drawn) the viability was 90.9% (inactive).
In the case of `O=C(Nc1ccc2c(c1)OCO2)c1cc(C2CC2)on1`, the viability is reported as 104% (inactive).
For `Cc1cccc2c1N(CCCOc1ccc(C(C)(C)C)cc1)C(=O)C2=O`, the viability was 92.2% (inactive).
For `Cc1nc2c(C(=O)NCCC(C)C)c[nH]n2c(=O)c1Cc1ccccc1F`, the viability was 99.7% (inactive).
With `O=C(Nc1ccc2nn(-c3ccccc3)nc2c1)c1ccc2c(c1)OCCO2` the viability was 105% (inactive).
